Assay results of several laboratories.
Each line is one published result; the experiments were not run side by side.
USP7: Ubiquitin carboxyl-terminal hydrolase 7 (USP7, Homo sapiens, UniProt Q93009)
EEF2K: Eukaryotic elongation factor 2 kinase (EEF2K, Homo sapiens, UniProt O00418)
MMP1: Interstitial collagenase (MMP1, Homo sapiens, UniProt P03956)
CASP9: Caspase-9 (CASP9, Homo sapiens, UniProt P55211)

COc1cc(Nc2ncc(F)c(Nc3ccc4c(n3)NC(=O)C(C)(C)O4)n2)cc(OC)c1OC — inhibition (TRAF2 and NCK-interacting protein kinase (TNIK, Homo sapiens, UniProt Q9UKE5); binding; 10 µM): 56%
CN(C)C(=O)COC(=O)Cc1ccc(OC(=O)c2ccc(NC(=N)N)cc2)cc1 — inhibition (USP7; enzyme activity, inhibitor; 10 µM): 0%
COCc1c(-c2cc3cc(C)cc(OC)c3s2)c2c(N)ncnn2c1CN1CCNC(=O)C1 — inhibition (Calcium-dependent protein kinase 1 (CDPK1, Plasmodium falciparum, UniProt P62344); cell-free assay, competition with immobilised ligand; 1 µM): 93.3%
Cn1cc(-c2cc(F)cc(N3CCn4c(cc5c4CCCC5)C3=O)c2CO)cc(Nc2ccc(N3CCN(C4COC4)CC3)cn2)c1=O — inhibition (EEF2K; enzyme activity, inhibitor; 0.1 µM): 4%
O=C(Nc1cccnn1)N1CCN([C@@H]2CCOc3cc(C(F)(F)F)ccc32)CC1 — inhibition (Alpha-1B adrenergic receptor (ADRA1B, Homo sapiens, UniProt P35368); cell-free assay; 20 µM): 5%
C#Cc1n[nH]c2c(-c3cn([C@@H](C)c4ccccc4)c(=O)[nH]c3=O)cc(F)cc12 — inhibition (EEF2K; enzyme activity, inhibitor; 0.1 µM): 2.3%
N=C(N)c1ccc2cc(OC(=O)c3ccc(N=C(N)N)cc3)ccc2c1 — inhibition (USP7; enzyme activity, inhibitor; 10 µM): 0%
C#Cc1n[nH]c2c(-c3cn(C(C)c4ccccn4)c(=O)[nH]c3=O)cc(F)cc12 (stereo not shown) — inhibition (TGF-beta receptor type-1 (TGFBR1, Homo sapiens, UniProt P36897); enzyme activity, inhibitor; 1 µM): 25.2%
CCN(CC)CCCC[C@H](NC(=O)[C@H](CC(C)C)NC(=O)[C@H](C)NC(=O)[C@H](Cc1ccccc1)NC(=O)c1ccc(C(C)(C)C)cc1)C(=O)N[C@@H](CO)C(=O)OC — inhibition (C-C chemokine receptor type 1 (CCR1, Homo sapiens, UniProt P32246); ligand displacement, radioligand; 10 µM): 7%
Cc1ncc(C)n2nc(/C=C/c3nc(N4CCCC4)cc(N4CCOCC4)n3)nc12 — inhibition (High affinity choline transporter 1 (SLC5A7, Homo sapiens, UniProt Q9GZV3); ligand displacement; 10 µM): 14%
COc1ccc(S(=O)(=O)N(CC(=O)NO)CC(C)C)cc1 — inhibition (MMP1; enzyme activity, inhibitor; 1 µM): 26%
c1ccc(C(NCCNC(c2ccccc2)c2ccccc2)c2ccccc2)cc1 — inhibition (MMP1; enzyme activity, inhibitor; 10 µM): -10%
COC(=O)CC[C@H](NC(=O)[C@H](CC(C)C)NC(=O)OCc1ccccc1)C(=O)N[C@@H](Cc1cnc[nH]1)C(=O)N[C@@H](CC(=O)OC)C(=O)CF — inhibition (CASP9; enzyme activity, inhibitor; 10 µM): 86%
COc1ccc(S(=O)(=O)N2CCCCC2)cc1C — inhibition (Corticotropin-releasing factor receptor 1 (CRHR1, Homo sapiens, UniProt P34998); ligand displacement, radioligand; 10 µM): < 30%
CCOC(=O)c1ccc(OC(=O)CCCCCNC(=N)N)cc1 — inhibition (CASP9; enzyme activity, inhibitor; 10 µM): 7%
Cn1cc(-c2cccc(N3CCc4c(sc5c4CC(C)(C)C5)C3=O)c2CO)cc(Nc2ccncn2)c1=O — inhibition (Hepatocyte growth factor receptor (MET, Homo sapiens, UniProt P08581); enzyme activity, inhibitor; 1 µM): 9%
